Reference: PubChem BioAssay AID692 (The Scripps Research Institute Molecular Screening Center, 2007)
pEC50: −log10 of the molar value. Activity calls are given as the source filed them.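 The calls were made as follows: active = EC50 at or below a set limit; inactive = the rest.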

Target: Steroidogenic factor 1 (Homo sapiens) (UniProt Q13285)
Test: activation of SF-1 LBD reporter – cell-based, CHO-K1, Gal4-SF-1 LBD, luciferase luminescence, dose response (AID 692)
Conditions: CHO-K1 Gal4-SF1 LBD luciferase reporter
Procedure, shortened: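 Test system: CHO-K1 cells transiently expressing Gal4-DBD/human SF-1 LBD fusion with 5xGal4-luciferase reporter | Compound: 10 points, 1:3 steps, up to 100 µM | Incubation: Compound exposure of cells 20 h at 37 °C | Measured by: Luminescence | Control set: DMSO-treated SF-1-transfected cells and mock-transfected reporter-only background cells | Replication: Each concentration tested in triplicate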

Sequence of Steroidogenic factor 1 (Homo sapiens) (Q13285 whole entry, looked up, the tested form may be a part): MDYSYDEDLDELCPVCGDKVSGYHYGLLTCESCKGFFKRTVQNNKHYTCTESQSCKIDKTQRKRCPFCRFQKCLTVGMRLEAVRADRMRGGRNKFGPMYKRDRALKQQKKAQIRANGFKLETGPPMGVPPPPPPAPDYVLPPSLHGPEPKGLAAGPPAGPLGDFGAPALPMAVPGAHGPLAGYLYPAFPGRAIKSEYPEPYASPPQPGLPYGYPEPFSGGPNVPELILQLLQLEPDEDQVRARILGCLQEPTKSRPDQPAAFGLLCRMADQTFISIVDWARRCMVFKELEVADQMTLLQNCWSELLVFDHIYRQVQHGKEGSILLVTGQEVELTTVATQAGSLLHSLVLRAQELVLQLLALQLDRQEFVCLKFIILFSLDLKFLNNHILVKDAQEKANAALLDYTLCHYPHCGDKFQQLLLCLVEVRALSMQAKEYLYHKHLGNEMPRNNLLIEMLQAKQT

Compound	EC50	pEC50
CC1(C)CC(=O)C(C=Nc2ccc3[nH]ncc3c2)=C(O)C1	> 11 µM (inactive)	
COc1cc(C2C3C(=O)N(c4ccccc4)C(=O)C3ON2c2ccccc2)ccc1O (stereo not drawn)	inactive	
Cc1ccc(C2/C(=C(\O)c3cnn(-c4ccccc4)c3C)C(=O)C(=O)N2CCN(C)C)o1 (stereo not drawn)		5.44
COC(=O)c1ccc(/C(O)=C(\C#N)c2nc3ccccc3s2)cc1		5.57
CC1(C)CC(=O)C(C=Nc2ccccc2)=C(O)C1		5.17
C/C(N)=C(/C#N)C(=O)CSc1ccc2c(c1)OCCO2		5.54
O=C1CCCC(O)=C1C=Nc1ccc(O)cc1		5.42
COc1ccc(C(=O)/C=C/Nc2cccc(C)n2)cc1OC		6.40
